Assay results from ChEMBL document CHEMBL4396874, “Consideration of Binding Kinetics in the Design of Stapled Peptide Mimics of the Disordered Proteins Eukaryotic Translation Initiation Factor 4E-Binding Protein 1 and Eukaryotic Translation Initiation Factor 4G” (J Med Chem, 2019).
Values belong to the compound of their own block, whether it stands above or below them. The source made the active and inactive calls. The calls are words filed in the database; no cut-off is given here. Bridge positions count the residues as written; N and C are the ends. Square brackets hold non-standard residues; d marks the D form. Peptide text beside a SMILES is read from it. S5 = C=CCCC[C@](C)(N)C(=O)O

Key:
[1] = biological target: T1, Eukaryotic translation initiation factor 4E (Homo sapiens, UniProt P06730); assay: Binding affinity to N-terminal 10His-tagged m7GDP-bound recombinant human eIF4E expressed in Escherichia coli BL21 (DE3) cells assessed as dissociation constant at 10 to 25 degreeC by surface plasmon resonance analysis relative to control
Summary of the method: (§1)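 Peptides injected at 50 μL/min, 10 concentrations (188 nM to 4.0 μM) in duplicate, random order. Chip stripped with EDTA and reloaded between cycles.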

[2] = biological target: T1, Eukaryotic translation initiation factor 4E; assay: Binding affinity to N-terminal 10His-tagged m7GDP-bound recombinant human eIF4E expressed in Escherichia coli BL21 (DE3) cells assessed as association rate constant at 25 degreeC by surface plasmon resonance analysis
[3] = biological target: T1, Eukaryotic translation initiation factor 4E; assay: Binding affinity to N-terminal 10His-tagged m7GDP-bound recombinant human eIF4E expressed in Escherichia coli BL21 (DE3) cells assessed as association constant at 12.5 to 200 nM at 10 to 25 degreeC by surface plasmon resonance analysis
[4] = biological target: T1, Eukaryotic translation initiation factor 4E; assay: Binding affinity to N-terminal 10His-tagged m7GDP-bound recombinant human eIF4E expressed in Escherichia coli BL21 (DE3) cells assessed as binding constant at 10 to 25 degreeC by surface plasmon resonance analysis
[5] = biological target: T1, Eukaryotic translation initiation factor 4E; assay: Binding affinity to N-terminal 10His-tagged m7GDP-bound recombinant human eIF4E expressed in Escherichia coli BL21 (DE3) cells assessed as binding constant at 25 degreeC by surface plasmon resonance analysis
Summary of the method: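 m7GDP-bound His10-eIF4E captured to ~600 RU on a Ni-activated HisCap chip. EDTA regeneration between cycles. Kd from global 1:1 fit; triplicate experiments.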

[6] = biological target: Eukaryotic translation initiation factor 4E/Eukaryotic translation initiation factor 4E-binding protein 1 (Homo sapiens, UniProt P06730); assay: Inhibition of Halo-tagged biotinylated human eIF4E expressed in Escherichia coli/Halo-tagged methyltetrazine-labelled human 4E-BP1 expressed in Escherichia coli protein-protein interaction incubated for 1 hr by catalytic enzyme-linked click chemistry assay
[7] = biological target: T1, Eukaryotic translation initiation factor 4E; assay: Binding affinity to N-terminal 10His-tagged m7GDP-bound recombinant human eIF4E expressed in Escherichia coli BL21 (DE3) cells assessed as binding constant at 25 degreeC in presence of 1000 mM of NaCl by surface plasmon resonance analysis; summary of the method: as §1
[8] = biological target: T1, Eukaryotic translation initiation factor 4E; assay: Binding affinity to N-terminal 10His-tagged m7GDP-bound recombinant human eIF4E expressed in Escherichia coli BL21 (DE3) cells assessed as dissociation rate constant at 25 degreeC by surface plasmon resonance analysis
[9] = biological target: T1, Eukaryotic translation initiation factor 4E; assay: Binding affinity to N-terminal 10His-tagged m7GDP-bound recombinant human eIF4E expressed in Escherichia coli BL21 (DE3) cells assessed as dissociation constant at 25 degreeC in presence 225 to 1000 mM of NaCl by surface plasmon resonance analysis
[10] = biological target: T1, Eukaryotic translation initiation factor 4E
MDA-MB-231 [11] = assay: Anti-proliferative activity against human MDA-MB-231 cells at 5 to 20 uM after 6 days by CellTiter-Glo assay; assay type: functional, cell-based
Summary of the method: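 MDA-MB-231 cells (RPMI-1640, 10% FBS, 2 mM glutamine) plated at 2000 cells/well; peptides added at varying concentrations in triplicate for 6 days. Medium then replaced with OptiMEM, cells lysed with CellTiter-Glo reagent, luminescence read within 1 h. Data normalized; triplicate biological replicates.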

MDA-MB-231 [12] = assay: Effect on total eIF4E level in human MDA-MB-231 cells at 5 uM after 6 hrs by Western blot analysis; assay type: ADME, cell-based; conditions: mda-mb-231, 6 h
Summary of the method: (§2)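 MDA-MB-231 cells in 10% FBS treated 6 h with water-dissolved peptides, lysed in RIPA with protease/phosphatase inhibitors, sonicated on ice, protein normalized by BCA, then western blotted (4–12% bis-Tris gel, PVDF, 5% milk block, primary overnight at 4 °C). Triplicate biological replicates.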

MDA-MB-231 [13] = assay: Effect on total 4E-BP1 level in human MDA-MB-231 cells at 5 uM after 6 hrs by Western blot analysis; assay type: ADME, cell-based; conditions: mda-mb-231, 6 h; summary of the method: as §2
MDA-MB-231 [14] = assay: Effect on total eIF4G level in human MDA-MB-231 cells at 5 uM after 6 hrs by Western blot analysis; assay type: ADME, cell-based; conditions: mda-mb-231, 6 h; summary of the method: as §2
[15] = biological target: Eukaryotic translation initiation factor 4E/Eukaryotic translation initiation factor 4E-binding protein 1 (Homo sapiens) (UniProt P06730+Q13541); assay: Inhibition of eIF4E/4E-BP1 interaction in human MDA-MB-231 cells incubated for 6 hr by m7GDP pull down assay; assay type: cell-based
[16] = biological target: EIF4E/EIF4G1 (Homo sapiens) (UniProt P06730+Q04637); assay: Inhibition of eIF4E/eIF4G interaction in human MDA-MB-231 cells incubated for 6 hr by m7GDP pull down assay; assay type: cell-based
MDA-MB-231 [17] = assay: Induction of cell lysis in human MDA-MB-231 cells assessed as LDH leakage at 15 uM after 24 hrs by LDH cytotoxicity assay; conditions: mda-mb-231, 24 h

T1 sequence (P06730 whole entry): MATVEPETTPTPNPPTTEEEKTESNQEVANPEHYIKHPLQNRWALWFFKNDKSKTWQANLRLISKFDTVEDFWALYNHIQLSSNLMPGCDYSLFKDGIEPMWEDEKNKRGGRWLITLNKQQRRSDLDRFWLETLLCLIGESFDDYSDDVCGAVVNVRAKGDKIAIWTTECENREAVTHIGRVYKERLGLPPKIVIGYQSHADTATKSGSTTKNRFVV
Eukaryotic translation initiation factor 4E/Eukaryotic translation initiation factor 4E-binding protein 1, sequence (P06730 whole entry): as above
Eukaryotic translation initiation factor 4E/Eukaryotic translation initiation factor 4E-binding protein 1, sequence (Q13541 whole entry, further chain): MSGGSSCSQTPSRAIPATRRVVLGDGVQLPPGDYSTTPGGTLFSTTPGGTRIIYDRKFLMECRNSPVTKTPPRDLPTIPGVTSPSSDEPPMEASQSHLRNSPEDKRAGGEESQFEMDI
Eukaryotic translation initiation factor 4E/Eukaryotic translation initiation factor 4E-binding protein 1 (Homo sapiens), sequence (P06730 2-217 limits assumed): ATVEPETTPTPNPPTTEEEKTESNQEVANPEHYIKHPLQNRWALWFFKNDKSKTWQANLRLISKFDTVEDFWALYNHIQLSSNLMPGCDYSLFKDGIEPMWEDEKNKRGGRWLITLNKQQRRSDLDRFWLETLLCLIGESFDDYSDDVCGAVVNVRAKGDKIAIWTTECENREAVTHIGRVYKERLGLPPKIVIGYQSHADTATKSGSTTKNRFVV
Eukaryotic translation initiation factor 4E/Eukaryotic translation initiation factor 4E-binding protein 1 (Homo sapiens), sequence (Q13541 2-118 partner limits assumed): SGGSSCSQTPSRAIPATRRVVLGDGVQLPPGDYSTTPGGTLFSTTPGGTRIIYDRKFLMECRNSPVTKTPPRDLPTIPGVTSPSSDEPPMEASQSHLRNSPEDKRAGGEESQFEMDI

Ka [3]: inactive | fold change (FC) [1]: 3.9 to 5.5 | K [4]: Active | K [5]: 62 nM | IC50 [6]: 384 to 633 nM | K [7]: 14 to 62 nM | kon [2]: 2 ×10⁶ /M/s | koff [8]: 123 ×10⁻³ /s
Compound: Ac-KKRYSREQLLGL-NH2

IC50 [6]: 137 to 195 nM
Compound: CC(=O)N[C@@H](CCCCN)C(=O)N[C@@H](CCCCN)C(=O)N[C@@H](CCCNC(=N)N)C(=O)N[C@@H](Cc1ccc(O)cc1)C(=O)N[C@@H](CC(=O)O)C(=O)N[C@@H](CCCNC(=N)N)C(=O)N[C@@H](CCC(=O)O)C(=O)N[C@@H](Cc1ccccc1)C(=O)N[C@@H](CC(C)C)C(=O)N[C@@H](CC(C)C)C(=O)NCC(=O)N[C@@H](Cc1ccccc1)C(=O)N[C@@H](CCC(N)=O)C(=O)N[C@@H](Cc1ccccc1)C(N)=O

IC50 [6]: 3.1 to 6.7 nM
Compound: CC[C@H](C)[C@H](NC(=O)[C@H](CCCNC(=N)N)NC(=O)[C@@H](NC(=O)CNC(C)=O)[C@@H](C)O)C(=O)N[C@H](C(=O)N[C@@H](Cc1ccc(O)cc1)C(=O)N[C@@H](CC(=O)O)C(=O)N[C@@H](CCCNC(=N)N)C(=O)N[C@@]1(C)CCC/C=C\CCC[C@@](C)(C(=O)N[C@@H](CS)C(=O)N[C@@H](CCCNC(=N)N)C(=O)N[C@@H](CC(N)=O)C(N)=O)NC(=O)[C@H](CCSC)NC(=O)[C@H](CC(C)C)NC(=O)[C@H](Cc2ccccc2)NC1=O)[C@@H](C)CC
Activity (MDA-MB-231 [12]): Non-Toxic | Activity (MDA-MB-231 [13]): Non-Toxic | Activity (MDA-MB-231 [14]): Non-Toxic | Activity (MDA-MB-231 [11]): Active

IC50 [6]: 16.6 to 31 nM | inhibition [15]: Dose-dependent effect | inhibition [16]: Dose-dependent effect
Compound: CC(=O)N[C@@H](CCCCN)C(=O)N[C@@H](CCCCN)C(=O)N[C@@H](CCCNC(=N)N)C(=O)N[C@@H](Cc1ccc(O)cc1)C(=O)N[C@@H](CO)C(=O)N[C@@H](CCCNC(=N)N)C(=O)N[C@@]1(C)CCC/C=C\CCC[C@@](C)(C(=O)N[C@@H](CC(C)C)C(N)=O)NC(=O)[C@H](CC(C)C)NC(=O)[C@H](CC(C)C)NC(=O)[C@H](CCC(N)=O)NC1=O
Activity (MDA-MB-231 [12]): Non-Toxic | Activity (MDA-MB-231 [13]): Non-Toxic | Activity (MDA-MB-231 [14]): Non-Toxic | Activity (MDA-MB-231 [11]): Active | Activity (MDA-MB-231 [17]): Non-Toxic

Second part, the compound before the results:

Compound: H-KKRYDRKFLMECRN-NH2
fold change (FC) [1]: 3.9 to 5.5 | kon [2]: 2 ×10⁶ /M/s

Compound: CC[C@H](C)[C@H](NC(=O)[C@@H](NC(=O)[C@@H](N)CCCNC(=N)N)[C@@H](C)CC)C(=O)N[C@@H](Cc1ccc(O)cc1)C(=O)N[C@@H](CC(=O)O)C(=O)N[C@@H](CCCNC(=N)N)C(=O)N[C@@H](CCCCN)C(=O)N[C@@H](Cc1ccccc1)C(=O)N[C@@H](CC(C)C)C(=O)N[C@@H](CCSC)C(=O)N[C@@H](CCC(=O)O)C(=O)N[C@@H](CS)C(=O)N[C@@H](CCCNC(=N)N)C(=O)N[C@@H](CC(N)=O)C(N)=O
fold change (FC) [1]: 3.9 to 5.5 | Kd [9]: Not Active | K [7]: Active | Ka [10]: inactive

Compound: CC[C@H](C)[C@H](NC(=O)[C@H](CCCNC(=N)N)NC(=O)[C@@H](NC(=O)CNC(C)=O)[C@@H](C)O)C(=O)N[C@H](C(=O)N[C@@H](Cc1ccc(O)cc1)C(=O)N[C@@H](CC(=O)O)C(=O)N[C@@H](CCCNC(=N)N)C(=O)N[C@@]1(C)CCC/C=C\CCC[C@@](C)(C(=O)N[C@@H](CS)C(=O)N[C@@H](CCCNC(=N)N)C(=O)N[C@@H](CC(N)=O)C(N)=O)NC(=O)[C@H](C)NC(=O)[C@H](C)NC(=O)[C@H](Cc2ccccc2)NC1=O)[C@@H](C)CC
Activity (MDA-MB-231 [11]): inactive

Compound: CC(=O)N[C@@H](CCCCN)C(=O)N[C@@H](CCCCN)C(=O)N[C@@H](CCCNC(=N)N)C(=O)N[C@@H](Cc1ccc(O)cc1)C(=O)N[C@@H](CC(=O)O)C(=O)N[C@@H](CCCNC(=N)N)C(=O)N[C@@]1(C)CCC/C=C\CCC[C@@](C)(C(=O)N[C@@H](Cc2ccccc2)C(=O)N[C@@H](CCC(N)=O)C(=O)N[C@@H](Cc2ccccc2)C(N)=O)NC(=O)[C@H](CC(C)C)NC(=O)[C@H](CC(C)C)NC(=O)[C@H](Cc2ccccc2)NC1=O (Ac-KKRYDR[S5]FLL[S5]FQF-NH2; staple (Z) 7-11)
IC50 [6]: 4500 to 7300 nM
